Where “and” joins values, the source holds several entries; their conditions need not be identical. Identical values can stand only once. *1 amine or outer side, *2 acyl side, *3 side chain or, on linkers, in order; H or OH if unused. Where a SMILES comes first, the peptide text is derived from it. Bridges are numbered along the chain shown (N, C = ends). Roman numbers before positions name the chains, in order. [ ]: non-standard residue; d: D form. Hexamethylenediamine = C(CCCN[*:2])CCN[*:1]; Dip = N[C@H](C(=O)O)C(c1ccccc1)c1ccccc1; Chg = N[C@H](C(=O)O)C1CCCCC1; NMeA = CN[C@@H](C)C(=O)O
Tested on: U2OS
Experiment: Multiplex assay against U2OS
Format: toxicity, cell-based
Conditions: human, number of replicates 2
Procedure, shortened: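 On a CQ1 microscope at 37°C and 5% CO2, live cells were imaged after compound addition. They had been stained at seeding with Hoechst33342, BioTracker Green Microtubule Cytoskeleton Dye, MitoTracker Red and Annexin V Alexa Fluor 680. CellPathfinder machine-learning gating assigned cells to Hoechst high-intensity objects or normal cells, normal cells to healthy, pyknosed or fragmented nuclei, and pyknosed cells to mitotic or apoptotic. Tubulin, mitochondrial-mass and membrane-permeability phenotypes are per cents of healthy-nucleus cells.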

[1] = 12 h, 1 µM, compound concentration 1 uM
[2] = 12 h, 10 µM, compound concentration 10 uM
[3] = 24 h, 1 µM, compound concentration 1 uM
[4] = 24 h, 10 µM, compound concentration 10 uM
[5] = 48 h, 1 µM, compound concentration 1 uM
[6] = 48 h, 10 µM, compound concentration 10 uM

SMILES: CN[C@@H](C)C(=O)N[C@H](C(=O)N1CCC[C@H]1C(=O)N[C@H](C(=O)NCCCCCCNC(=O)[C@@H](NC(=O)[C@@H]1CCCN1C(=O)[C@@H](NC(=O)[C@H](C)NC)C1CCCCC1)C(c1ccccc1)c1ccccc1)C(c1ccccc1)c1ccccc1)C1CCCCC1 (I: H-[NMeA][Chg]P[Dip] / II: H-[NMeA][Chg]P[Dip]; linker I:C-II:C via Hexamethylenediamine)
- Population Apoptotic (%) [1]: 75% and 38%
- Population Healthy Nuclei (%) [1]: 41% and 84%
- Population Hoechst High Intensity Objects (%) [1]: 0%
- Population Membrane Permeable-Phenotype (%) [1]: 0%
- Population Mitochondria Different-Phenotype (%) [1]: 0%
- Population Mitotic Cells (%) [1]: 25% and 61%
- Population Normal (%) [1]: 100%
- Population Pyknosed Nuclei (%) [1]: 7% and 12%
- Population Tubulin-Different-Phenotype (%) [1]: 36% and 78%
- Total Cell Count [1]: 53 and 104
- Population Apoptotic (%) [2]: 90% and 91%
- Population Healthy Nuclei (%) [2]: 62% and 56%
- Population Hoechst High Intensity Objects (%) [2]: 1% and 0%
- Population Membrane Permeable-Phenotype (%) [2]: 10% and 0%
- Population Mitochondria Different-Phenotype (%) [2]: 20% and 19%
- Population Mitotic Cells (%) [2]: 9% and 8%
- Population Normal (%) [2]: 98% and 100%
- Population Pyknosed Nuclei (%) [2]: 31% and 21%
- Population Tubulin-Different-Phenotype (%) [2]: 57% and 22%
- Population Apoptotic (%) [3]: 62% and 52%
- Population Healthy Nuclei (%) [3]: 47% and 89%
- Population Hoechst High Intensity Objects (%) [3]: 0%
- Population Membrane Permeable-Phenotype (%) [3]: 9% and 0%
- Population Mitochondria Different-Phenotype (%) [3]: 0%
- Population Mitotic Cells (%) [3]: 37% and 47%
- Population Normal (%) [3]: 100%
- Population Pyknosed Nuclei (%) [3]: 12% and 9%
- Total Cell Count [3]: 65 and 175
- Population Apoptotic (%) [4]: 77% and 80%
- Population Fragmented Nuclei (%) [4]: 9%
- Population Healthy Nuclei (%) [4]: 54% and 58%
- Population Hoechst High Intensity Objects (%) [4]: 0%
- Population Membrane Permeable-Phenotype (%) [4]: 11% and 8%
- Population Mitotic Cells (%) [4]: 22% and 19%
- Population Normal (%) [4]: 100% and 99%
- Population Pyknosed Nuclei (%) [4]: 35% and 32%
- Population Tubulin-Different-Phenotype (%) [4]: 23% and 47%
- Population Apoptotic (%) [5]: 78% and 74%
- Population Healthy Nuclei (%) [5]: 45% and 79%
- Population Hoechst High Intensity Objects (%) [5]: 0%
- Population Membrane Permeable-Phenotype (%) [5]: 9% and 2%
- Population Mitochondria Different-Phenotype (%) [5]: 4% and 0%
- Population Mitotic Cells (%) [5]: 21% and 25%
- Population Normal (%) [5]: 100%
- Population Pyknosed Nuclei (%) [5]: 20% and 12%
- Population Tubulin-Different-Phenotype (%) [5]: 33% and 81%
- Population Apoptotic (%) [6]: 94% and 76%
- Population Fragmented Nuclei (%) [6]: 7% and 14%
- Population Healthy Nuclei (%) [6]: 63% and 52%
- Population Hoechst High Intensity Objects (%) [6]: 0%
- Population Membrane Permeable-Phenotype (%) [6]: 9% and 10%
- Population Mitochondria Different-Phenotype (%) [6]: 7% and 8%
- Population Normal (%) [6]: 99% and 100%
- Population Pyknosed Nuclei (%) [6]: 28% and 33%
- Population Tubulin-Different-Phenotype (%) [6]: 50% and 34%

SMILES: CCN1C(=O)N(c2c(F)c(OC)cc(OC)c2F)Cc2cnc3[nH]c(CN4CCOCC4)cc3c21 [PEMIGATINIB]
- Population Apoptotic (%) [1]: 83% and 63%
- Population Fragmented Nuclei (%) [1]: 7% and 3%
- Population Healthy Nuclei (%) [1]: 82% and 90%
- Population Hoechst High Intensity Objects (%) [1]: 0%
- Population Membrane Permeable-Phenotype (%) [1]: 0% and 1%
- Population Mitochondria Different-Phenotype (%) [1]: 0% and 1%
- Population Mitotic Cells (%) [1]: 16% and 36%
- Population Normal (%) [1]: 100%
- Population Pyknosed Nuclei (%) [1]: 9% and 5%
- Population Tubulin-Different-Phenotype (%) [1]: 64% and 80%
- Population Apoptotic (%) [2]: 33% and 74%
- Population Healthy Nuclei (%) [2]: 45% and 78%
- Population Hoechst High Intensity Objects (%) [2]: 0%
- Population Membrane Permeable-Phenotype (%) [2]: 0% and 5%
- Population Mitochondria Different-Phenotype (%) [2]: 0%
- Population Mitotic Cells (%) [2]: 66% and 25%
- Population Normal (%) [2]: 100%
- Population Pyknosed Nuclei (%) [2]: 29% and 15%
- Population Tubulin-Different-Phenotype (%) [2]: 64% and 52%
- Population Apoptotic (%) [3]: 54% and 90%
- Population Fragmented Nuclei (%) [3]: 6% and 2%
- Population Healthy Nuclei (%) [3]: 81% and 89%
- Population Hoechst High Intensity Objects (%) [3]: 0%
- Population Membrane Permeable-Phenotype (%) [3]: 1% and 2%
- Population Mitochondria Different-Phenotype (%) [3]: 0% and 2%
- Population Normal (%) [3]: 100% and 99%
- Population Pyknosed Nuclei (%) [3]: 12% and 7%
- Population Tubulin-Different-Phenotype (%) [3]: 66% and 78%
- Total Cell Count [3]: 91 and 271
- Population Apoptotic (%) [4]: 80% and 78%
- Population Fragmented Nuclei (%) [4]: 14% and 6%
- Population Healthy Nuclei (%) [4]: 48% and 72%
- Population Hoechst High Intensity Objects (%) [4]: 0% and 1%
- Population Membrane Permeable-Phenotype (%) [4]: 0% and 5%
- Population Mitochondria Different-Phenotype (%) [4]: 0% and 4%
- Population Mitotic Cells (%) [4]: 20% and 21%
- Population Normal (%) [4]: 100% and 98%
- Population Pyknosed Nuclei (%) [4]: 37% and 21%
- Population Tubulin-Different-Phenotype (%) [4]: 69% and 56%
- Population Apoptotic (%) [5]: 50% and 76%
- Population Fragmented Nuclei (%) [5]: 8% and 2%
- Population Healthy Nuclei (%) [5]: 80% and 89%
- Population Hoechst High Intensity Objects (%) [5]: 0%
- Population Membrane Permeable-Phenotype (%) [5]: 0% and 1%
- Population Mitochondria Different-Phenotype (%) [5]: 0%
- Population Mitotic Cells (%) [5]: 50% and 23%
- Population Normal (%) [5]: 100% and 99%
- Population Pyknosed Nuclei (%) [5]: 10% and 8%
- Population Tubulin-Different-Phenotype (%) [5]: 72% and 82%
- Population Apoptotic (%) [6]: 86% and 82%
- Population Fragmented Nuclei (%) [6]: 11% and 6%
- Population Healthy Nuclei (%) [6]: 25% and 60%
- Population Hoechst High Intensity Objects (%) [6]: 0%
- Population Membrane Permeable-Phenotype (%) [6]: 0% and 7%
- Population Mitochondria Different-Phenotype (%) [6]: 0% and 5%
- Population Mitotic Cells (%) [6]: 13% and 17%
- Population Normal (%) [6]: 100% and 99%
- Population Pyknosed Nuclei (%) [6]: 63% and 33%
- Population Tubulin-Different-Phenotype (%) [6]: 44% and 60%

SMILES: CCOC(=O)Nc1cc(-c2ccc(C)c(NS(C)(=O)=O)c2)nn2c(C)nnc12
- Population Apoptotic (%) [2]: 54% and 50% and 20%
- Population Healthy Nuclei (%) [2]: 66% and 75% and 76% and 53%
- Population Hoechst High Intensity Objects (%) [2]: 0%
- Population Membrane Permeable-Phenotype (%) [2]: 3% and 0% and 5%
- Population Mitochondria Different-Phenotype (%) [2]: 3% [middle of 4 runs]
- Population Mitotic Cells (%) [2]: 45% and 50% and 80%
- Population Normal (%) [2]: 100%
- Population Pyknosed Nuclei (%) [2]: 24% and 19% and 17% and 15%
- Population Tubulin-Different-Phenotype (%) [2]: 59% [middle of 4 runs]
- Population Apoptotic (%) [4]: 70% and 65% and 53% and 66%
- Population Healthy Nuclei (%) [4]: 59% and 69% and 67% and 50%
- Population Hoechst High Intensity Objects (%) [4]: 0%
- Population Membrane Permeable-Phenotype (%) [4]: 6% [middle of 4 runs]
- Population Mitotic Cells (%) [4]: 29% and 35% and 46% and 33%
- Population Normal (%) [4]: 100% and 99%
- Population Pyknosed Nuclei (%) [4]: 20% [middle of 4 runs]
- Population Tubulin-Different-Phenotype (%) [4]: 71% [middle of 4 runs]
- Population Apoptotic (%) [6]: 85% and 72% and 76%
- Population Fragmented Nuclei (%) [6]: 30% and 20% and 18%
- Population Healthy Nuclei (%) [6]: 30% and 33% and 51%
- Population Hoechst High Intensity Objects (%) [6]: 0% and 3%
- Population Mitochondria Different-Phenotype (%) [6]: 9% and 0% and 3%
- Population Mitotic Cells (%) [6]: 14% and 27% and 23%
- Population Normal (%) [6]: 100% and 96% and 99%
- Population Pyknosed Nuclei (%) [6]: 38% and 45% and 27% and 29%

Source: ChEMBL document CHEMBL5303300, “EUbOPEN Chemogenomics Library - Multiplex” (2023)
